{"source": "paper PMC8856734", "about": "(Journal of medicinal chemistry, 2021)", "key": {"BRD4 BD1 [1]": {"target": "T1, BRD4 BD1 (Homo sapiens, UniProt O60885)", "assay": "BRD4 AlphaScreen assay with biotinylated JQ1", "assay_type": "binding"}, "IRF4/MYC axis": {"tested_on": "IRF4/MYC axis", "assay": "Immunoblot of MYC and IRF4 in MM.1S cells", "assay_type": "cell-based", "settings": "24 h, 2.5 μM", "summary_of_the_method": "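MM.1S cells exposed 24 h to DMSO or 2.5 μM of test compounds (CBP/EP300-selective and BRD4-selective). Lysates immunoblotted for MYC and IRF4, with β-actin as loading control.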"}, "CBP": {"tested_on": "CBP", "settings": "read-out: CBP IC50; cited from earlier work"}, "BRD4 BD1 [2]": {"target": "T1, BRD4 BD1", "assay": "Differential scanning fluorometry", "assay_type": "binding", "settings": "temperature shift"}, "CBP bromodomain [3]": {"target": "T2, CBP bromodomain (Homo sapiens, UniProt Q92793)", "T2 sequence (Q92793 1085-1192 limits assumed)": "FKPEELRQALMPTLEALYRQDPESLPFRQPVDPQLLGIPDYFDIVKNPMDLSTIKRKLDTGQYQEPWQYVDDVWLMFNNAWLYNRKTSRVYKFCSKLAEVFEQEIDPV", "assay": "Differential scanning fluorometry", "assay_type": "binding", "settings": "for DSF selectivity: CBP and EP300 versus BRD4 BD1, compared with CBP30"}, "EP300 (P300) bromodomain": {"target": "T3, EP300 (P300) bromodomain (Homo sapiens, UniProt Q09472)", "T3 sequence (Q09472 1049-1156 limits assumed)": "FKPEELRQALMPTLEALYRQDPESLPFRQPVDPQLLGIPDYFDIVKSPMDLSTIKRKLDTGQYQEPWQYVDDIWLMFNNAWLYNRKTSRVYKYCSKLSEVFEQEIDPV", "assay": "Differential scanning fluorometry", "assay_type": "binding", "settings": "temperature shift"}, "CBP bromodomain [4]": {"target": "T2, CBP bromodomain", "assay": "CBP AlphaScreen assay with biotinylated small molecule probe compound C", "assay_type": "binding", "settings": "for loss in inhibitory activity against CBP: other warheads in place of 3,5-dimethylisoxazole; for loss in CBP inhibitory activity: compared to compound 23"}, "MOLM13 cells": {"tested_on": "MOLM13 cells", "assay": "CellTiter-Glo cell viability, MOLM13", "assay_type": "cell-based", "settings": "5 day, ATP-dependent luminescence", "summary_of_the_method": "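MOLM13 cells seeded at 500/well in 384-well plates, given serially pre-diluted test compound or reference CBP inhibitor by pin transfer; 5-day incubation, then ATP-dependent luminescence (CellTiter-Glo).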"}, "multiple myeloma lines": {"tested_on": "multiple myeloma lines", "assay": "Cell viability, multiple myeloma lines", "assay_type": "cell-based", "settings": "5-day incubation", "summary_of_the_method": "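Cells seeded at 500/well in 384-well plates; serially pre-diluted test compound added by pin transfer (100 nl). Viability read by CellTiter-Glo luminescence after 5-day incubation. Data normalized to DMSO control; IC50 from nonlinear regression curve fit.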"}, "H3K27ac level": {"tested_on": "H3K27ac level", "assay": "Immunoblot of H3K27ac in MOLM13 cells", "assay_type": "cell-based", "settings": "2 h"}, "MYC expression level": {"tested_on": "MYC expression level", "assay": "Immunoblot of MYC in MOLM13 cells", "assay_type": "cell-based", "settings": "2 h", "summary_of_the_method": "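MOLM13 cells seeded in 6-well plates at 1×10^6 cells/well and treated 2 h with DMSO or 3.0 μM test compound or reference CBP inhibitor. Protein extracted in RIPA plus protease inhibitor cocktail, run on Bis-Tris gels, wet-transferred to PVDF. Probed for MYC, β-actin, H3 and H3K27ac with IRDye secondaries.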"}, "34 bromodomains": {"tested_on": "34 bromodomains", "assay": "BROMOSCAN profiling against 34 bromodomains", "assay_type": "binding", "settings": "1 μM compound concentration"}}}
{"smiles": "COc1ccc(CCc2nc3cc(-c4c(C)noc4C)ccc3n2C[C@H](C)N2CCOCC2)cc1Cl", "note": "[CBP30, reference compound]", "values": [{"measurement": "IC50", "setting": "BRD4 BD1 [1]", "result": "10.1 ± 0.55", "unit": "µM"}, {"measurement": "IRF4/MYC axis perturbation", "setting": "IRF4/MYC axis", "result": "perturbed"}, {"measurement": "IC50", "setting": "CBP", "result": "[…]"}]}
{"smiles": "Cc1noc(C)c1-c1ccn2c(NC3CCCCC3)c(CCc3ccccc3)nc2c1", "note": "[Compound 7, N-cyclohexyl-7-(3,5-dimethylisoxazol-4-yl)-2-phenethylimidazo[1,2-a]pyridin-3-amine]", "values": [{"measurement": "DSF activity toward BRD4", "setting": "BRD4 BD1 [2]", "result": "very modest activity"}, {"measurement": "DSF activity against CBP", "setting": "CBP bromodomain [3]; temperature shift", "result": "more active"}, {"measurement": "DSF activity against EP300", "setting": "EP300 (P300) bromodomain", "result": "more active"}]}
{"smiles": "CN1Cc2cc(-c3ccn4c(NC5CCCCC5)c(CCc5ccccc5)nc4c3)ccc2NC1=O", "note": "[Compound 9]", "values": [{"measurement": "loss in inhibitory activity against CBP", "setting": "CBP bromodomain [4]", "result": "greater than 10 fold"}]}
{"smiles": "Cc1[nH]nc2cc(-c3ccn4c(NC5CCCCC5)c(CCc5ccccc5)nc4c3)ccc12", "note": "[Compound 10]", "values": [{"measurement": "loss in inhibitory activity against CBP", "setting": "CBP bromodomain [4]", "result": "greater than 10 fold"}, {"measurement": "IRF4/MYC axis perturbation", "setting": "IRF4/MYC axis", "result": "not with BRD4 inhibitor"}]}
{"smiles": "Cc1noc2cc(-c3ccn4c(NC5CCCCC5)c(CCc5ccccc5)nc4c3)ccc12", "note": "[Compound 11]", "values": [{"measurement": "loss in inhibitory activity against CBP", "setting": "CBP bromodomain [4]", "result": "greater than 10 fold"}, {"measurement": "IRF4/MYC axis perturbation", "setting": "IRF4/MYC axis", "result": "not with BRD4 inhibitor"}]}
{"smiles": "Cc1noc(C)c1-c1ccn2c(NC(C)(C)C)c(CCc3ccccc3)nc2c1", "note": "[Compound 13, N-(tert-butyl)-7-(3,5-dimethylisoxazol-4-yl)-2-phenethylimidazo[1,2-a]pyridin-3-amine]", "values": [{"measurement": "decrease in CBP inhibitory potency", "setting": "CBP bromodomain [4]; compared to compound 16", "result": "> 5", "unit": "fold"}]}
{"smiles": "COc1ccc(CCc2nc3cc(-c4c(C)noc4C)ccn3c2NC23CC4CC(CC(C4)C2)C3)cc1", "note": "[Compound 14, N-((3s,5s,7s)-adamantan-1-yl)-7-(3,5-dimethylisoxazol-4-yl)-2-(4-methoxyphenethyl)imidazo[1,2-a]pyridin-3-amine]", "values": [{"measurement": "decrease in CBP inhibitory potency", "setting": "CBP bromodomain [4]; compared to compound 16", "result": "> 5", "unit": "fold"}]}
{"smiles": "COc1ccc(CCc2nc3cc(-c4c(C)noc4C)ccn3c2NCCN2CCOCC2)cc1", "note": "[Compound 15]", "values": [{"measurement": "decrease in CBP inhibitory potency", "setting": "CBP bromodomain [4]; compared to compound 16", "result": "~2", "unit": "fold"}]}
{"smiles": "COc1ccc(CCc2nc3cc(-c4c(C)noc4C)ccn3c2NC2CCCCC2)cc1", "note": "[Compound 16, N-cyclohexyl-7-(3,5-dimethylisoxazol-4-yl)-2-(4-methoxyphenethyl)imidazo[1,2-a]pyridin-3-amine]", "values": [{"measurement": "increase in CBP inhibitory potency", "setting": "CBP bromodomain [4]; compared to compound 7", "result": 5, "unit": "fold"}, {"measurement": "DSF selectivity", "setting": "CBP bromodomain [3]", "result": "greater selectivity than the known inhibitor, CBP30"}]}
{"smiles": "COc1ccc(CCc2nc3cc(-c4c(C)noc4C)ccn3c2NC(C)C)cc1", "note": "[Compound 17, 7-(3,5-dimethylisoxazol-4-yl)-N-isopropyl-2-(4-methoxyphenethyl)imidazo[1,2-a]pyridin-3-amine]", "values": [{"measurement": "decrease in CBP inhibitory potency", "setting": "CBP bromodomain [4]; compared to compound 16", "result": "~3", "unit": "fold"}]}
{"smiles": "COc1ccc(CCc2nc3cc(-c4c(C)noc4C)ccn3c2NC(C)(C)C)cc1", "note": "[Compound 18]", "values": [{"measurement": "decrease in CBP inhibitory potency", "setting": "CBP bromodomain [4]; compared to compound 16", "result": "> 5", "unit": "fold"}]}
{"smiles": "CCCOc1ccc(CCc2nc3cc(-c4c(C)noc4C)ccn3c2NC2CCCCC2)cc1", "note": "[Compound 20]", "values": [{"measurement": "decrease in CBP inhibitory potency", "setting": "CBP bromodomain [4]; compared to compound 16", "result": "~ 4 fold"}]}
{"smiles": "COc1ccc(CCc2nc3cc(-c4c(C)noc4C)ccn3c2NCc2ccccc2)cc1", "note": "[Compound 21]", "values": [{"measurement": "decrease in CBP inhibitory potency", "setting": "CBP bromodomain [4]; compared to compound 16", "result": 10, "unit": "fold"}]}
{"smiles": "COc1ccc(CCc2nc3cc(-c4c(C)noc4C)ccn3c2NCc2ccc(Cl)cc2)cc1", "note": "[Compound 22]", "values": [{"measurement": "decrease in CBP inhibitory potency", "setting": "CBP bromodomain [4]; compared to compound 16", "result": 10, "unit": "fold"}]}
{"smiles": "COc1ccc(CCc2nc3cc(-c4c(C)noc4C)ccn3c2NC2CCCCC2)cc1Cl", "note": "[Compound 23, 2-(3-chloro-4-methoxyphenethyl)-N-cyclohexyl-7-(3,5-dimethylisoxazol-4-yl)imidazo[1,2-a]pyridin-3-amine]", "values": [{"measurement": "more potent against CBP", "setting": "CBP bromodomain [4]; compared to compound 16", "result": 2, "unit": "fold"}, {"measurement": "MOLM13 cell growth inhibition", "setting": "MOLM13 cells", "result": "IC50 values similar to CBP30"}, {"measurement": "MM cell growth inhibition", "setting": "multiple myeloma lines", "result": "IC50 values similar to CBP30"}, {"measurement": "H3K27ac level", "setting": "H3K27ac level", "result": "reduced the H3K27ac level similar to CBP30"}, {"measurement": "MYC level", "setting": "MYC expression level", "result": "caused MYC depletion"}, {"measurement": "IRF4/MYC axis perturbation", "setting": "IRF4/MYC axis", "result": "perturbed"}, {"measurement": "DSF selectivity", "setting": "CBP bromodomain [3]", "result": "greater selectivity than the known inhibitor, CBP30"}, {"measurement": "BROMOSCAN binding and selectivity", "setting": "34 bromodomains", "result": "better binding and selectivity compared to compound 7 and 16"}]}
{"smiles": "COc1ccc(CCc2nc3cc(-c4c(C)noc4C)ccn3c2NC2CCCCC2)cc1OC", "note": "[Compound 32]", "values": [{"measurement": "loss in CBP inhibitory activity", "setting": "CBP bromodomain [4]", "result": "~ 10 fold"}]}
{"smiles": "COc1ccc(CCc2nc3cc(-c4c(C)noc4C)ccn3c2NC(C)C)cc1OC", "note": "[Compound 33, 2-(3,4-dimethoxyphenethyl)-7-(3,5-dimethylisoxazol-4-yl)-N-isopropylimidazo[1,2-a]pyridin-3-amine]", "values": [{"measurement": "loss in BRD4 inhibitory activity", "setting": "BRD4 BD1 [1]; compared to compound 23", "result": 4, "unit": "fold"}, {"measurement": "loss in CBP inhibitory activity", "setting": "CBP bromodomain [4]", "result": 49, "unit": "fold"}]}
